DNMT1 block: human DNMT1 methyltransferase inhibitors, primary screen, biochemical, molecular beacon, fluorescence, HinP1I cleavage, uHTS. inhibition (reported as % activation of signal), % at 10 µM. actives 0.83% (n = 360,000). AID 588458, 2011
Scp-1 inhibitor: Scp-1 phosphatase inhibitors, primary screen, biochemical, colorimetric, uHTS | AID 493091, 2011 | Carboxy-terminal domain RNA polymerase II polypeptide A small phosphatase 1 (Homo … | Recombinant Scp1, phosphopeptide, malachite green phosphate absorbance | actives 0.88% (n = 340,000) | inhibition, % at 20 µM;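 active means inhibition above about 50% at 20 µM, limit read from the data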;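 further: plate controls were DMSO wells with enzyme for no effect and wells lacking enzyme for full effect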
Target sequence (Q9GZU7 76-261 limits assumed): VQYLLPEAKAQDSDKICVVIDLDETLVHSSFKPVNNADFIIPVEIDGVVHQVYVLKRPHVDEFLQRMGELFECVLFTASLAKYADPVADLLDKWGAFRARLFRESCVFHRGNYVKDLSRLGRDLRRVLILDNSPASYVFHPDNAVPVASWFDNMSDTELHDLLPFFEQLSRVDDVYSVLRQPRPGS
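assay system = SCP-1 phosphatase catalytic domain, residues 76-261 | buffer or medium = 50 mM Tris acetate pH 5.5, 0.005% Tween-20, 10 mM MgCl2 | incubation = enzyme reaction 45 min at room temperature, colour 5 min, stabilisation 30 min | signal = Phosphate-binding colour reagent, absorbance read at 630 nm | measure = % inhibition at 20 µM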
STEP block: STEP phosphatase inhibitors, primary screen, biochemical, fluorescence intensity, uHTS | recombinant STEP, OMFP fluorogenic substrate | inhibition, % at 20 µM | actives 0.25% (n = 360,000) | AID 588621, 2011;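 active means inhibition at 20 µM, scaled per plate between control wells, above about 37%, limit read from the data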;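 further: 0% = DMSO with enzyme and substrate and 100% = substrate only without enzyme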
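Also added – OMFP at 25 µM · Test system – STEP tyrosine phosphatase · Technique – FITC-channel fluorescence of OMFP product · Schedule – 20 min at room temperature, dark · Evaluation – control-normalized % inhibition with plate pattern correction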
SUMO1 PPI mod: modulators of SUMO1 protein-protein interactions, primary screen, biochemical, uHTS; Small ubiquitin-related modifier 1 (Homo sapiens), P63165; SUMO1 binding to a labelled peptide, TR-FRET, 1 h; inhibition, % at 20 µM; actives 0.33% (n = 360,000); AID 602429, 2012; in the data active means inhibition above about 37%
Target sequence (P63165 whole entry, looked up): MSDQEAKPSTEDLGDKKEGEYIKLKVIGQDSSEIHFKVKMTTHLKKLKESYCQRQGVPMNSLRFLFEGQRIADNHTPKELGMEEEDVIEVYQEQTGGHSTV
LMPTP inh: LMPTP phosphatase inhibitors, primary screen, biochemical, fluorescence intensity, uHTS; inhibition, % at 20 µM; actives 0.22% (n = 360,000); recombinant LMPTP-A, OMFP fluorogenic substrate; Low molecular weight phosphotyrosine protein phosphatase (Homo sapiens), P24666;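 active means compounds that cut the enzyme signal by at least half of the control window in the single-dose screen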;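 further: plate controls were DMSO wells with enzyme plus substrate for no effect and substrate without enzyme for full effect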
Target sequence (P24666 whole entry, looked up): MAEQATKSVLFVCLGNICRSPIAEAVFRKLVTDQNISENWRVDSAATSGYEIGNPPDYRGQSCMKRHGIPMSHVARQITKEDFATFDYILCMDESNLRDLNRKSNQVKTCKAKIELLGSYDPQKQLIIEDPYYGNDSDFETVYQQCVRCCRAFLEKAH
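Assay system: LMPTP-A phosphatase enzyme | Input: 0.625 nM enzyme | Also added: Fluorogenic phosphatase substrate OMFP at 400 µM final | Compound dosing: One test concentration per compound, 20 µM, with 3% DMSO overall | Schedule: 50 min enzyme reaction at room temperature, protected from light | Signal: Fluorescence intensity | Benchmarks: no-enzyme and uninhibited controls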
CSN inh: inhibitors of CSN-mediated cullin deneddylation, primary screen, biochemical, fluorescence polarization, uHTS. actives 0.38% (n = 360,000). AID 651999, 2013. Purified CSN, SCF-Nedd8-OG deneddylation. inhibition, % at 12.5 µM;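 active means pattern-corrected inhibition above about 35%, with an unprinted fluorescence ratio check between 0.5 and 1.5, limit read from the data, passing the limit was not always enough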;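 further: 0% = enzyme with substrate and 100% = substrate without enzyme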
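Assay system: HEK293T-derived human Csn5 enzyme; quantity: 0.24 nM enzyme; medium: Tris/NaCl/DTT buffer, pH 7.5; also added: substrate SCFSkp2-Nedd8OG, 10 nM; doses: 12.5 µM compound; schedule: 90 min reaction at room temperature; signal: FP; read-out: % inhibition of substrate cleavage by Csn5; benchmarks: substrate-only high control, full reaction low control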
STEP conf: STEP phosphatase inhibitor hit confirmation, biochemical, fluorescence intensity, single concentration; actives 32% (n = 520); shares compounds with STEP block; AID 623866, 2012; inhibition, % at 20 µM; recombinant STEP, OMFP fluorogenic substrate; call rule not given here;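 further: 0% = enzyme with substrate plus DMSO and 100% = substrate without enzyme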
CSN5 deneddyl: Csn5 deneddylation inhibitors, confirmation, biochemical, fluorescence polarization, single concentration, SCF-Nedd8OG substrate; shares compounds with CSN inh; Csn5 deneddylation of SCF-Nedd8OG, 90 min; inhibition, % at 16.6 µM; actives 62% (n = 540); AID 720654, 2013;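 further: 0% = DMSO with enzyme and 100% = no enzyme wells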
MMP2 cntr CSN: MMP-2 protease inhibition counter-screen, confirmation, counter-screen for CSN deneddylation inhibitor project, biochemical, fluorescence, single concentration. shares compounds with CSN inh. recombinant MMP-2, FRET substrate fluorescence, 60 min. inhibition, % at 16.6 µM. actives 33% (n = 540). AID 720655, 2013;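 active means corrected plate-normalized z-score of 5 or more, or -5 or less, or inhibition of 15% or more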;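 further: plate controls were DMSO wells with enzyme for no effect and buffer wells lacking MMP-2 for full effect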
Thrombin cntr: blocks bovine thrombin in a CSN deneddylation counter-screen. shares compounds with CSN inh. bovine thrombin cleavage of Ub4-pepOG, fluorescence polarization. inhibition, % at 16.6 µM. actives 49% (n = 540). AID 720656;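 active means inhibition at or above a set limit, with a fluorescence interference ratio between 0.5 and a set maximum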
* marks the source's active call; other numbers are inactive results; . = no result given; + = active, no number. Shown are actives, neighbours in structure and some others; about 1.9% of the full set was active somewhere. Unless noted, no stated cut-off is given here; in the data, active means inhibition above about 50%; inactive means the rest.

SMILES	DNMT1 block	Scp-1 inhibitor	STEP block	SUMO1 PPI mod	LMPTP inh	CSN inh	STEP conf	CSN5 deneddyl	MMP2 cntr CSN	Thrombin cntr
CCOc1cc(/C=C(\C#N)C(=O)Nc2cccc(C(=O)O)c2)cc(Br)c1OC(=O)c1ccc(OC)cc1	12	-4	-5	14	0	6	.	.	.	.
Cc1ccc(Cn2c(C(C)Nc3nc(-c4ccc(Cl)cc4)cs3)nc3cc(C(=O)NCCCO)ccc32)cc1 (stereo not drawn)	-35	-4	-3	3	1	0	.	.	.	.
O=C(Nn1c(C2CCCCC2)nc2ccccc2c1=O)c1ccc([N+](=O)[O-])cc1Cl	0	3	3	0	0	4	.	.	.	.
CCN(CC)c1ccc(/C=C2\SC(N)=NC2=O)cc1	12	-10	-8	-39	1	68*	.	131*	-33*	78*
CN(CCOc1ccccc1)C(=O)C1CCN(C(=O)c2ccc(F)cc2)CC1	0	-5	-1	1	0	3	.	.	.	.
Cc1ccc(NC(=S)N(CCCN2CCOCC2)Cc2cccs2)c(C)c1	2	-1	55*	-3	-2	0	20	.	.	.
Nc1ccc2c(O)cc(S(=O)(=O)O)cc2c1	93*	67*	38*	37	26	36*	68*	94*	16*	9
CCN1CCN(C(=S)c2ccc(O)cc2)CC1	0	2	88*	5	0	2	49*	.	.	.
CCCn1nc2cc(C(=O)NCCc3cccs3)ccc2c1OCC	3	-2	-3	-12	-1	0	.	.	.	.
Nc1nc(-c2ccccc2)c(-c2ccc([N+](=O)[O-])cc2)s1	-2	-1	1	-18	1	2	.	.	.	.
COc1cc(C)c2c(c1C=O)Oc1c(c(C)c(O)c3c1C(O)OC3=O)OC2=O (stereo not drawn)	-21	10	2	78*	-9	38*	.	50	13	8
COC(=O)c1cn(Cc2cc(OC)ccc2OC)cc(F)c1=O	-1	-19	-2	3	-1	4	.	.	.	.
Cc1cccc(C)c1Cn1c(C)c(C(=O)NCCC#N)sc1=O	1	.	1	-1	1	1	.	.	.	.
Cc1cc(/C=C2\SC(=S)N(Cc3ccco3)C2=O)c(C)n1-c1cccnc1	-8	-4	5	-17	6	79*	.	.	-7	-50
O=C(N/N=C/c1ccncc1)c1cccc(S(=O)(=O)Nc2ccc(Cl)cc2)c1	3	11	74*	79*	26	72*	95*	.	35*	-6
COc1cc(Cl)ccc1NC(=S)N(CCN1CCOCC1)C1CCN(C(C)=O)CC1	0	0	51*	-2	-2	-1	8	.	.	.
